According to ChEMBL document CHEMBL5058577, “EUbOPEN Chemogenomics Library 2 (Multiplex)” (2022):

System: U2OS
Test: Multiplex assay against U2OS
Format: toxicity, cell-based
Details: human
In short: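 Values for tubulin, mitochondrial-mass and membrane-permeability phenotypes are per cents of cells with healthy nuclei. These cells were identified by CellPathfinder machine-learning gating of live cells that had been stained at seeding with Hoechst33342, BioTracker Green Microtubule Cytoskeleton Dye, MitoTracker Red and Annexin V Alexa Fluor 680 and imaged on a CQ1 microscope at 37°C and 5% CO2 after compound addition. The gating first set Hoechst high-intensity objects apart from normal cells, then split normal cells into healthy, pyknosed or fragmented nuclei, and pyknosed cells into mitotic or apoptotic.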

[1] = 12 h, 1 µM, compound concentration 1 uM, replicate 1
[2] = 12 h, 1 µM, compound concentration 1 uM, replicate 2
[3] = 12 h, 10 µM, compound concentration 10 uM, replicate 1
[4] = 12 h, 10 µM, compound concentration 10 uM, replicate 2
[5] = 24 h, 1 µM, compound concentration 1 uM, replicate 1
[6] = 24 h, 1 µM, compound concentration 1 uM, replicate 2
[7] = 24 h, 10 µM, compound concentration 10 uM, replicate 1
[8] = 24 h, 10 µM, compound concentration 10 uM, replicate 2
[9] = 48 h, 1 µM, compound concentration 1 uM, replicate 1
[10] = 48 h, 1 µM, compound concentration 1 uM, replicate 2
[11] = 48 h, 10 µM, compound concentration 10 uM, replicate 1
[12] = 48 h, 10 µM, compound concentration 10 uM, replicate 2

## CCCCC[C@H](O)/C=C/[C@H]1[C@H](O)CC(=O)[C@@H]1CCCCCCC(=O)O [ALPROSTADIL]
[1]
  Population Apoptotic (%): 100%
  Population Fragmented Nuclei (%): 31%
  Population Healthy Nuclei (%): 62%
  Population Hoechst High Intensity Objects (%): 1%
  Population Membrane Permeable-Phenotype (%): 4%
  Population Mitochondria Different-Phenotype (%): 2%
  Population Mitotic Cells (%): 0%
  Population Normal (%): 98%
  Population Pyknosed Nuclei (%): 6%
  Population Tubulin-Different-Phenotype (%): 2%
  Total Cell Count: 219
[2]
  Population Apoptotic (%): 77%
  Population Fragmented Nuclei (%): 11%
  Population Healthy Nuclei (%): 81%
  Population Hoechst High Intensity Objects (%): 0%
  Population Membrane Permeable-Phenotype (%): 9%
  Population Mitochondria Different-Phenotype (%): 5%
  Population Mitotic Cells (%): 22%
  Population Normal (%): 100%
  Population Tubulin-Different-Phenotype (%): 6%
  Total Cell Count: 132
[3]
  Population Apoptotic (%): 71%
  Population Fragmented Nuclei (%): 23%
  Population Healthy Nuclei (%): 69%
  Population Hoechst High Intensity Objects (%): 1%
  Population Membrane Permeable-Phenotype (%): 1%
  Population Mitochondria Different-Phenotype (%): 0%
  Population Mitotic Cells (%): 28%
  Population Normal (%): 98%
  Population Pyknosed Nuclei (%): 6%
  Population Tubulin-Different-Phenotype (%): 0%
  Total Cell Count: 222
[4]
  Population Apoptotic (%): 77%
  Population Fragmented Nuclei (%): 15%
  Population Healthy Nuclei (%): 75%
  Population Hoechst High Intensity Objects (%): 2%
  Population Membrane Permeable-Phenotype (%): 5%
  Population Mitochondria Different-Phenotype (%): 3%
  Population Mitotic Cells (%): 22%
  Population Normal (%): 97%
  Population Pyknosed Nuclei (%): 8%
  Population Tubulin-Different-Phenotype (%): 5%
  Total Cell Count: 104
[5]
  Population Apoptotic (%): 91%
  Population Fragmented Nuclei (%): 25%
  Population Healthy Nuclei (%): 65%
  Population Hoechst High Intensity Objects (%): 1%
  Population Membrane Permeable-Phenotype (%): 5%
  Population Mitochondria Different-Phenotype (%): 2%
  Population Mitotic Cells (%): 8%
  Population Normal (%): 98%
  Population Pyknosed Nuclei (%): 9%
  Population Tubulin-Different-Phenotype (%): 3%
  Total Cell Count: 263
[6]
  Population Apoptotic (%): 87%
  Population Fragmented Nuclei (%): 14%
  Population Healthy Nuclei (%): 75%
  Population Hoechst High Intensity Objects (%): 0%
  Population Membrane Permeable-Phenotype (%): 8%
  Population Mitochondria Different-Phenotype (%): 4%
  Population Mitotic Cells (%): 12%
  Population Normal (%): 99%
  Total Cell Count: 166
[7]
  Population Apoptotic (%): 94%
  Population Fragmented Nuclei (%): 19%
  Population Healthy Nuclei (%): 74%
  Population Hoechst High Intensity Objects (%): 1%
  Population Membrane Permeable-Phenotype (%): 5%
  Population Mitochondria Different-Phenotype (%): 0%
  Population Mitotic Cells (%): 5%
  Population Normal (%): 98%
  Population Pyknosed Nuclei (%): 6%
  Population Tubulin-Different-Phenotype (%): 3%
  Total Cell Count: 271
[8]
  Population Apoptotic (%): 100%
  Population Fragmented Nuclei (%): 12%
  Population Healthy Nuclei (%): 76%
  Population Hoechst High Intensity Objects (%): 0%
  Population Membrane Permeable-Phenotype (%): 4%
  Population Mitochondria Different-Phenotype (%): 2%
  Population Mitotic Cells (%): 0%
  Population Normal (%): 99%
  Population Pyknosed Nuclei (%): 10%
  Population Tubulin-Different-Phenotype (%): 1%
  Total Cell Count: 131
[9]
  Population Apoptotic (%): 87%
  Population Fragmented Nuclei (%): 22%
  Population Healthy Nuclei (%): 68%
  Population Hoechst High Intensity Objects (%): 2%
  Population Membrane Permeable-Phenotype (%): 4%
  Population Mitochondria Different-Phenotype (%): 2%
  Population Mitotic Cells (%): 12%
  Population Normal (%): 97%
  Population Pyknosed Nuclei (%): 9%
  Population Tubulin-Different-Phenotype (%): 2%
  Total Cell Count: 367
[10]
  Population Apoptotic (%): 95%
  Population Fragmented Nuclei (%): 18%
  Population Healthy Nuclei (%): 71%
  Population Hoechst High Intensity Objects (%): 3%
  Population Membrane Permeable-Phenotype (%): 6%
  Population Mitochondria Different-Phenotype (%): 5%
  Population Mitotic Cells (%): 4%
  Population Normal (%): 96%
  Population Tubulin-Different-Phenotype (%): 6%
  Total Cell Count: 236
[11]
  Population Apoptotic (%): 88%
  Population Fragmented Nuclei (%): 13%
  Population Healthy Nuclei (%): 76%
  Population Hoechst High Intensity Objects (%): 0%
  Population Membrane Permeable-Phenotype (%): 4%
  Population Mitochondria Different-Phenotype (%): 0%
  Population Mitotic Cells (%): 11%
  Population Normal (%): 99%
  Population Pyknosed Nuclei (%): 10%
  Population Tubulin-Different-Phenotype (%): 3%
  Total Cell Count: 362
[12]
  Population Apoptotic (%): 100%
  Population Fragmented Nuclei (%): 11%
  Population Healthy Nuclei (%): 77%
  Population Hoechst High Intensity Objects (%): 2%
  Population Membrane Permeable-Phenotype (%): 6%
  Population Mitochondria Different-Phenotype (%): 1%
  Population Mitotic Cells (%): 0%
  Population Normal (%): 97%
  Population Tubulin-Different-Phenotype (%): 4%
  Total Cell Count: 165
